Assay outcomes (PubChem BioAssay)
Rows were chosen to be rich in hits. Some 3.5% of all compounds tested hit in one or more screens of this group.
DENV2 CPE = protects cells from dengue virus 2 cytopathic effect | actives 1.7% (n = 350,000) | AID 651640 | CPE inhibition, % at 9.99 µM | DENV2-infected cells, cytopathic effect rescue, plate reader; in the data active means CPE inhibition above about 20%, passing the limit was not always enough; inconclusive means no clear call, values can overlap the other calls; tested in BHK-21 cells
Ecoli rRNA inh = inhibits bacterial ribosomal RNA function over humanized ribosomes. E. coli WT GFP vs humanized-ribosome RFP mutants, fluorescence, 24 h; active compounds read low; DMSO median 0, no signal -100. GFP signal change (wild-type ribosome), % (no concentration beside the values). actives 1.6% (n = 350,000). AID 720706;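 active means significant combined selectivity score with lowered wild-type GFP, culture density cut under 30%, mutant RFP and density less affected; inactive means any of these conditions unmet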
FN deposit inh = fibronectin deposition inhibition. AH1F fibroblasts, Alexa488-fibronectin deposition fluorescence, overnight. inhibition, % at 12.6 µM. actives 0.086% (n = 350,000);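 active means mean inhibition across replicates of 30% or more, regardless of how many single replicates reach that level; inconclusive means mean under 30% yet at least half of replicates reach 30%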
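Material – AH1F fibroblast monolayer, labelled fibronectin deposition · Reagent – labelled fibronectin 24 nM · Timing – 1 h adhesion, overnight exposure · Measured by – fluorescence at 485 nm excitation, 525 nm emission · Read-out – inhibition of fibronectin deposition signal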
PglD DTNB = blocks C. jejuni PglD acetyltransferase activity; purified PglD enzyme, DTNB colorimetric CoA detection; inhibition, % at 12.5 µM; actives 0.098% (n = 360,000); in the data active means inhibition above about 16%, passing the limit was not always enough; inconclusive means no clear call, values can overlap the other calls
HIV Env fusion = inhibitors of HIV Env-mediated cell fusion; HeLa-JRFL Env/CEM21 cell fusion, luciferase; inhibition, % at 12.3 µM; actives 1.1% (n = 360,000);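 active means mean replicate inhibition score of at least 50 and every replicate individually at or above 50; inconclusive means only one of the two criteria met; inactive means mean below 50 and not all replicates reaching 50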
PGC1a acetyl inh = modulators of PGC1a acetylation | U2OS PGC1a acetylation, AlphaScreen anti-acetyl-lysine; with virally co-expressed GCN5 acetyltransferase | inhibition, % at 15.6 µM | actives 0.17% (n = 350,000) | AID 651687;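 active means every replicate shows inhibition of at least 40%; inconclusive means mean inhibition at least 40% but some replicate below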
A number is an active result; – = inactive; ? = inconclusive; · = no result given; [ ] = remark or other dose.

SMILES	DENV2 CPE	Ecoli rRNA inh	FN deposit inh	PglD DTNB	HIV Env fusion	PGC1a acetyl inh
COc1ccc2nc(N3C(=O)C(O)=C(C(=O)c4ccco4)C3c3ccccc3OC)sc2c1 (stereo not drawn)	–	-32	–	–	–	–
Cc1cccc(C)c1Nc1ncnc2ccccc12	–	-34	–	–	–	–
CC(=O)C1=C(O)C(=O)N(Cc2ccco2)C1c1ccccc1F (stereo not drawn)	–	–	–	·	–	·
CN1[C@@H]2Cn3c(ccc(-c4ccncc4)c3=O)[C@H]1[C@@H](C(=O)NCCc1ccccc1)[C@@H]2CO	?	–	·	–	·	·
COc1cccc(CNc2ccc([N+](=O)[O-])cc2Cl)c1O	–	-50	–	·	–	·
C=CCN=C1NC(c2ccc(Cl)cc2)C(C(=O)OC)=C(C)N1C (stereo not drawn)	–	–	–	·	55.1	·
Cc1ccccc1-n1sc2cc(F)ccc2c1=O	–	–	39.7	–	–	–
CCN1CCN(c2ncnc3c2cnn3-c2ccc(Cl)cc2)CC1	50	–	–	–	–	–
C[C@H](C(=O)N(C)C[C@@H]1OCc2ccccc2-c2c(n(C)c3ccccc23)C(=O)N([C@@H](C)CO)C[C@H]1C)c1ccccc1	–	–	–	·	67.0[16.7 µM]	–
O=C(NCc1ccco1)C1CCN(S(=O)(=O)c2ccccc2C(F)(F)F)CC1	–	–	–	–	·	–
C[C@H](CO)N1C[C@H](C)[C@@H](CN(C)S(=O)(=O)c2ccccc2)Oc2ccc(NS(=O)(=O)c3ccc(Cl)cc3)cc2C1=O	–	–	·	–	–	–
O=C(C[C@H]1CC[C@@H]2[C@H](COC[C@H](O)CN2Cc2ccc(F)cc2)O1)NCc1ccncn1	27	–	–	–	–	–
O=C1N=C(N2CCN(c3ccccc3)CC2)S/C1=C/c1ccco1	–	-37.6	–	–	–	·
C=CC(C)(O)CCC=C(C)C (stereo not drawn)	101.1	–	·	–	·	–
CSc1nc(C)c(CCOCc2ccc(F)cc2)c(=O)[nH]1	–	-22	–	·	–	–
CC1=C(C(=O)OCc2ccccc2)C(c2ccc(Br)cc2)NC(=O)N1CCCC(=O)O (stereo not drawn)	?	–	–	·	–	·
Clc1ccc(-n2nnnc2-c2cnc3ccccc3c2-c2ccccc2)cc1	–	-21.2	–	·	–	–
O=C1Nc2ccccc2C1Cc1ccccc1 (stereo not drawn)	–	–	–	·	–	·
C[C@@H]1CN([C@H](C)CO)C(=O)c2cc(-c3cccnc3)cnc2O[C@H]1CN(C)C(=O)C1CCCCC1	·	–	·	·	–	–
COc1ccc(-c2cn(-c3ccccc3)c(=S)[nH]2)cc1OC	–	–	–	–	62	–
C[C@@H]1CN([C@H](C)CO)C(=O)Cc2cc(N(C)C)ccc2O[C@H]1CN(C)C(=O)Nc1ccc(F)cc1	–	–	·	–	·	–
CCC(=O)Nc1ccc2c(c1)C(=O)N(C)C[C@@H](OC)[C@H](C)CN(C(=O)CC)[C@@H](C)CO2	–	–	–	–	59[16.7 µM]	–
C[C@@H]1CN([C@H](C)CO)C(=O)c2cc(NC(=O)C3CCCCC3)ccc2O[C@@H](C)CCCCO[C@H]1CN(C)C(=O)c1ccncc1	?	–	·	–	–	–
O=C(c1cccnc1)N1C[C@@H]2[C@H](c3ccccc31)[C@@H](CO)N2C(=O)C1CCCCC1	52	–	–	–	·	–
CN(Cc1ccccc1)CC1CCCN(CCc2ccccc2F)C1 (stereo not drawn)	39	–	–	–	–	–
SMILES	DENV2 CPE	Ecoli rRNA inh	FN deposit inh	PglD DTNB	HIV Env fusion	PGC1a acetyl inh
CN(C)C1(CNC(=O)C2CCN(S(=O)(=O)c3ccccc3C(F)(F)F)CC2)CCCCC1	31	–	–	–	–	–
CO[C@H]1CN(C)C(=O)c2cc(C#N)ccc2OCC[C@@H]2CC[C@@H](OC)[C@@H](CN(C)C(=O)[C@H]1C)O2	–	–	–	–	–	·
Cc1ccc(CS(=O)(=O)c2ncc(Cl)c(C(=O)Nc3ccc(OC(F)F)cc3)n2)cc1	–	–	–	–	–	·
Nc1ccccc1Oc1ncc(C(F)(F)F)cc1Cl	·	–	·	–	·	46.1
COc1cccc(-c2cc(C(=O)N3CCc4ccccc4C3)no2)c1	·	·	–	–	–	–
C[C@H](CO)N1C[C@H](C)[C@H](CN(C)Cc2ccc3c(c2)OCO3)Oc2ccc(NS(=O)(=O)c3ccccc3)cc2CC1=O	–	–	–	–	·	–
O=C(CN1C2CCCC1CC(NC(=O)c1ccco1)C2)Nc1ccccc1C(F)(F)F (stereo not drawn)	·	·	–	–	–	–
C[C@H]1CCCCO[C@H](CN(C)C(=O)c2ccncc2)[C@@H](C)CN([C@@H](C)CO)C(=O)c2cc(NC(=O)CCC(F)(F)F)ccc2O1	?	–	–	–	–	–
c1ccc(C(c2ccccc2)c2nc(-c3cccnc3)no2)cc1	–	-39.5	·	–	–	–
CN1C(=O)c2cc(NC(=O)C3CC3)ccc2OC[C@H]2O[C@@H](CC(=O)O)CC[C@H]21	–	–	–	·	·	–
CN1CCN(C(=O)C[C@H]2CC[C@@H]3[C@H](COC[C@H](O)CN3C(=O)Nc3ccc(Cl)cc3)O2)CC1	–	–	–	–	·	–
CO[C@@H]1CC[C@@H]2CCN(C)C(=O)C[C@@H](c3ccccc3)CN(C)C(=O)c3cccc(C#N)c3OC[C@@H]1O2	–	–	–	–	–	·
C[C@H](CO)N1C[C@H](C)[C@@H](CN(C)C)Oc2c(NC(=O)c3cnccn3)cccc2C1=O	30	–	·	–	·	–
CNC(=O)C[C@@H]1CC[C@H]2[C@@H](COC[C@@H](O)CN2C(=O)c2ccccn2)O1	–	–	–	–	·	–
CN1C(=O)c2cc(NC(=O)c3cccs3)ccc2OC[C@H]2O[C@H](CC(=O)O)CC[C@@H]21	–	–	–	–	·	–
CC(C)CC#Cc1ccc2c(c1)O[C@@H](CN(C)Cc1ccncc1)[C@H](C)CN([C@@H](C)CO)S2(=O)=O	–	–	·	–	–	–
O=[N+]([O-])c1cccc(-c2nc3ccc([N+](=O)[O-])cc3[nH]2)c1	–	–	–	·	–	–
C[C@H](CO)N1C[C@H](C)[C@H](CN(C)Cc2ccncc2)OCCCC[C@H](C)Oc2ccc(NS(=O)(=O)c3ccccc3)cc2C1=O	73	–	–	–	–	–
COc1ccc(C2CC(c3ccccc3)=NN2S(=O)(=O)c2ccc(C)cc2)c(OC)c1 (stereo not drawn)	·	·	–	·	·	·
CCCN(C)C[C@@H]1Oc2ncc(C#CC3(O)CCCC3)cc2C(=O)N([C@@H](C)CO)C[C@@H]1C	–	–	–	–	–	–
Cc1ccc(S(=O)(=O)Nc2ccc3c(c2)C(=O)N([C@H](C)CO)C[C@@H](C)[C@@H](CN(C)S(=O)(=O)c2cn(C)cn2)OCCCC[C@H](C)O3)cc1	34	–	–	–	–	–
